Experiments:
HEp-2 = experiment: Tested in vitro for the cytotoxicity as number of viable cells against Hep-2 cell line after 72 hr treatment at conc. of 10E-6; type: functional; conditions: Homo sapiens, HEp-2, 72 h; read-out: ID50 (the source's name)
Procedure, shortened: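 Cytotoxicity read as number of viable cells. Hep-2 (MEM) received 72-h continuous drug treatment. L1210 and L1210/L-PAM (RPMI 1640) received 4-h treatment followed by 48-h incubation in drug-free medium. Media contained 10% fetal calf serum, glutamine, streptomycin and penicillin, at 37 °C in humidified 5% CO2.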

HeLa = experiment: Tested in vitro for the dose inhibiting cell proliferation by 50% against HeLa cell line after 24 hr treatment at conc. of 10E-6; type: functional; conditions: Homo sapiens, read-out: ID50 (the source's name)
L1210 [1] = experiment: Tested in vivo for optimal non-toxic dose against L1210 cell line in CDF1 mice; type: ADME, organism-based; conditions: mouse
Procedure, shortened: (§1)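 CDF1 mice inoculated intraperitoneally with 10⁵ L1210 or L1210/L-PAM cells per mouse, then treated intraperitoneally after tumor transplant. T/C % = median survival time of treated mice / median survival time of controls × 100. Activity criterion is T/C ≥ 125%. Optimal nontoxic dose (OD) is defined as a dose below LD10.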

L1210/LPAM [2] = experiment: Tested in vivo for optimal non-toxic dose against L1210/LPAM cell line in CDF1 mice; type: ADME, organism-based; conditions: mouse; procedure, shortened: as §1
L1210/LPAM [3] = experiment: Median survival time of treated to the control was determined in L1210/LPAM cell line; type: functional, Mus musculus; procedure, shortened: as §1
L1210 [4] = experiment: Median survival time of treated to the control mice with L1210 tumor cells; type: functional, Mus musculus; procedure, shortened: as §1
[5] = Tested in vitro for the resistance index ratio (ID50) of L1210/LPAM to L1210 cell line; type: functional
Procedure, shortened: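 Resistance index = ID50 (L1210/L-PAM) / ID50 (L1210), where ID50 is the dose inhibiting proliferation by 50%. Cells were exposed to drug for 4 h, then incubated 48 h in drug-free medium. Culture was RPMI 1640 with 10% fetal calf serum, glutamine and antibiotics, at 37 °C in 5% CO2.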

L1210 [6] = experiment: Tested in vitro for the cytotoxicity as number of viable cells against L1210 cell line after 4 hr treatment and 48 hr incubation in drug-free medium at conc. of 10E-6; conditions: Mus musculus, L1210, 4 h treatment, 48 h drug-free incubation; read-out: ID50 (the source's name)
L1210/LPAM [7] = experiment: Tested in vitro for the cytotoxicity as number of viable cells against L1210/LPAM cell line after 4 hr treatment and 48 hr incubation in drug-free medium at conc. of 10E-6; conditions: Mus musculus, 48 h drug-free incubation, read-out: ID50 (the source's name)
L1210 [8] = experiment: Median survival time of treated to the control was determined in L1210 cell line; type: functional, Mus musculus; procedure, shortened: as §1

SMILES | IC50 (HEp-2) | IC50 (HeLa) | OD (L1210 [1]) | OD (L1210/LPAM [2]) | T/C (L1210/LPAM [3]) | T/C (L1210 [4]) | Ratio [5] | IC50 (L1210 [6]) | IC50 (L1210/LPAM [7]) | T/C (L1210 [8])
Cl.Cn1cc(NC(=O)c2cc(NC(=O)c3cc(N(CCCl)CCCl)cn3C)cn2C)cc1C(=O)NCCC(=N)N | 1220 nM | 1950 nM | 1.56 M | 1.56 mg/kg | 122% | 138% | 1.3 | 3530 nM | 4560 nM | 
Cl.Cn1cc(NC(=O)c2cc(NC(=O)c3cc(NC(=O)c4cc(N(CCCl)CCCl)cn4C)cn3C)cn2C)cc1C(=O)NCCC(=N)N | 100 nM | 60 nM | 0.39 mg/kg | 0.39 mg/kg | 167% | 188% | 0.87 | 80 nM | 70 nM | 
Cl.Cn1cc(NC(=O)c2cc(NC(=O)c3cc(NC(=O)c4cc(N(CCCl)CCCl)cs4)cn3C)cn2C)cc1C(=O)NCCC(=N)N | 90 nM | 50 nM | 1.56 mg/kg | 1.56 mg/kg | 111% | 132% | 0.69 | 1930 nM | 1320 nM | 
N[C@@H](Cc1ccc(N(CCCl)CCCl)cc1)C(=O)O [MELPHALAN] | 980 nM | 1770 nM | 10 mg/kg | 10 mg/kg | 104% |  | 7.7 | 1700 nM | 13100 nM | 192%
Cn1cc(NC(=O)c2cc(NC(=O)c3cc(NC=O)cn3C)cn2C)cc1C(=O)NCCC(=N)N [STALLIMYCIN] | 97000 nM | 48000 nM | 200 mg/kg | 200 mg/kg | 106% | 113% | 0.7 | 488000 nM | 343000 nM | 
Cl.Cn1cc(NC(=O)c2cc(NC(=O)c3cc(NC(=O)c4ccc(N(CCCl)CCCl)cc4)cn3C)cn2C)cc1C(=O)NCCC(=N)N [TALLIMUSTINE CHLORIDE] | 190 nM | 20 nM | 3.12 mg/kg | 3.12 mg/kg | 144% | 175% |  | 1220 nM | 360 nM | 
